Results from ChEMBL document CHEMBL4229446, “Development of Novel Monoamine Oxidase-B (MAO-B) Inhibitors with Reduced Blood-Brain Barrier Permeability for the Potential Management of Noncentral Nervous System (CNS) Diseases” (J Med Chem, 2018).

Legend:
[1] = Metabolic stability in human plasma assessed as parent compound remaining at 5 uM after 4 hrs by UPLC-MS/MS analysis; assay type: ADME, cell-free; conditions: read-out: Stability
Procedure, shortened: (§1)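 Compound at 5 μM was incubated in mouse or human plasma at 37 °C with shaking. Sampled at 0, 5, 15, 30, 60, 120 and 240 min and stopped with ice-cold acetonitrile/0.1% formic acid containing internal standard. Supernatants analysed by UPLC-MS/MS for parent remaining. Run in triplicate.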

[2] = Metabolic stability in mouse plasma assessed as parent compound remaining at 5 uM after 4 hrs by UPLC-MS/MS analysis; assay type: ADME, cell-free; conditions: read-out: Stability; procedure, shortened: as §1
[3] = Metabolic stability in mouse liver microsomes assessed as parent compound remaining at 1 uM after 60 mins by UPLC-MS/MS analysis; assay type: ADME, microsome; conditions: microsomes, 1 h, 1 µM
Procedure, shortened: (§2)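 Compound at 1 μM with 0.5 mg/mL mouse or human liver microsomes in 100 mM potassium phosphate pH 7.4, 3.3 mM MgCl2, 1 mM NADPH, at 37 °C. Started with NADPH; minus-NADPH control run. Stopped at 0, 5, 15, 30, 45 and 60 min with acetonitrile/formic acid plus internal standard. Parent remaining by UPLC-MS/MS, in triplicate.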

[4] = Metabolic stability in human liver microsomes assessed as parent compound remaining at 1 uM after 60 mins by UPLC-MS/MS analysis; assay type: ADME, microsome; procedure, shortened: as §2
Mus musculus [5] = assay: Acute toxicity in C57BL/6 mouse assessed as lethargy at 10.8 mg/kg, iv after 1 hr post-injection; assay type: organism-based; conditions: in vivo
Mus musculus [6] = assay: Acute toxicity in C57BL/6 mouse assessed as piloerection at 10.8 mg/kg, sc after 1 hr post-injection; assay type: organism-based; conditions: in vivo
[7] = Cmax in C57BL/6 mouse plasma at 10.8 mg/kg, iv administered as single dose measured 24 hrs by UPLC-MS/MS analysis; assay type: ADME, organism-based; design: dose 10.8 mg/kg, route intravenous
Procedure, shortened: (§3)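 Plasma extracted by protein precipitation/phospholipid removal; brain weighed, homogenised in 50 mM ammonium formate, extracted in acidified organic solvent, ng/g taken as ng/mL. Quantified by UPLC-MS/MS (MRM); parameters by noncompartmental analysis.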

[8] = Tmax in C57BL/6 mouse plasma at 10.8 mg/kg, iv administered as single dose measured 24 hrs by UPLC-MS/MS analysis; assay type: ADME, organism-based; procedure, shortened: as §3
[9] = AUClast in C57BL/6 mouse plasma at 10.8 mg/kg, iv administered as single dose measured 24 hrs by UPLC-MS/MS analysis; assay type: ADME, organism-based; design: dose 10.8 mg/kg, route intravenous, time 0 - last; procedure, shortened: as §3
[10] = Apparent half-life of the terminal disposition phase in C57BL/6 mouse plasma at 10.8 mg/kg, iv administered as single dose measured 24 hrs by UPLC-MS/MS analysis; assay type: ADME, organism-based; conditions: read-out: t1/2 lambda z (converted); procedure, shortened: as §3
[11] = Apparent half-life of the terminal disposition phase in C57BL/6 mouse brain at 10.8 mg/kg, iv administered as single dose measured 24 hrs by UPLC-MS/MS analysis; assay type: ADME, organism-based; conditions: read-out: t1/2 lambda z (converted)
Procedure, shortened: (§4)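 21 animals dosed at 0 min, 3 sacrificed at each of 0, 5, 15, 30 min, 1, 4 and 24 h. Plasma was extracted by protein precipitation with phospholipid removal. Brain was weighed, bead-homogenised in 50 mM ammonium formate and extracted in acidified organic solvent. Quantified by UPLC-MS/MS (MRM). Brain ng/g taken as ng/mL. Parameters came from noncompartmental analysis. Kp = AUClast brain/plasma.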

[12] = Tmax in C57BL/6 mouse brain at 10.8 mg/kg, iv administered as single dose measured 24 hrs by UPLC-MS/MS analysis; assay type: ADME, organism-based; procedure, shortened: as §3
[13] = Cmax in C57BL/6 mouse brain at 10.8 mg/kg, iv administered as single dose measured 24 hrs by UPLC-MS/MS analysis; assay type: ADME, organism-based; design: dose 10.8 mg/kg, route intravenous; procedure, shortened: as §4
[14] = AUClast in C57BL/6 mouse brain at 10.8 mg/kg, iv administered as single dose measured 24 hrs by UPLC-MS/MS analysis; assay type: ADME, organism-based; design: dose 10.8 mg/kg, route intravenous, time 0 - last; procedure, shortened: as §4
[15] = Ratio of AUClast in brain to plasma in C57BL/6 mouse at 10.8 mg/kg, iv administered as single dose measured 24 hrs by UPLC-MS/MS analysis; assay type: ADME, organism-based; procedure, shortened: as §4
Mus musculus [16] = assay: Acute toxicity in C57BL/6 mouse assessed as lethargy at 10.8 mg/kg, sc after 1 hr post-injection; assay type: organism-based; conditions: in vivo
Mus musculus [17] = assay: Acute toxicity in C57BL/6 mouse assessed as lethargy at 10.8 mg/kg, po after 1 hr post-injection; assay type: organism-based; conditions: in vivo
Mus musculus [18] = assay: Acute toxicity in C57BL/6 mouse assessed as piloerection at 10.8 mg/kg, iv after 1 hr post-injection; assay type: organism-based; conditions: in vivo
Mus musculus [19] = assay: Acute toxicity in C57BL/6 mouse assessed as piloerection at 10.8 mg/kg, po after 1 hr post-injection; assay type: organism-based; conditions: in vivo
[20] = target: T1, Amine oxidase [flavin-containing] A (Homo sapiens, UniProt P21397); assay: Inhibition of human recombinant MAO-A expressed in baculovirus infected BTI-TN-5B1-4 insect cells using tyramine as substrate preincubated for 1 hr followed by substrate addition and measured after 30 mins by resazurin dye-based fluorescence assay
T1 sequence (P21397 whole entry): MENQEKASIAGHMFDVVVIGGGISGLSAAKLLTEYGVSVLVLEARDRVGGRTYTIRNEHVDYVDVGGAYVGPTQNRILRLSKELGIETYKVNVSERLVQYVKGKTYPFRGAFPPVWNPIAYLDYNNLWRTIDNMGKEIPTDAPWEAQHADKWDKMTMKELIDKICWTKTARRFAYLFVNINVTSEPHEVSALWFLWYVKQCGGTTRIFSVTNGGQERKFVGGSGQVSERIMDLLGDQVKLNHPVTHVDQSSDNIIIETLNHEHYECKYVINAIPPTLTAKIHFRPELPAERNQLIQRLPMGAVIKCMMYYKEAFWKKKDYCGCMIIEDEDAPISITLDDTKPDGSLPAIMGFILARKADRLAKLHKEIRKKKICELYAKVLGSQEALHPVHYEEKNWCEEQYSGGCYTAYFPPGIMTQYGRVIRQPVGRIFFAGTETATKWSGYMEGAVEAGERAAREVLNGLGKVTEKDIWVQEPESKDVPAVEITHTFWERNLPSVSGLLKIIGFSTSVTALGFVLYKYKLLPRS

[21] = target: T2, Amine oxidase [flavin-containing] B (Homo sapiens, UniProt P27338); assay: Inhibition of human recombinant MAO-B expressed in baculovirus infected BTI-TN-5B1-4 insect cells using benzylamine as substrate preincubated for 1 hr followed by substrate addition and measured after 30 mins by resazurin dye-based fluorescence assay; assay type: cell-based
T2 sequence (P27338 whole entry): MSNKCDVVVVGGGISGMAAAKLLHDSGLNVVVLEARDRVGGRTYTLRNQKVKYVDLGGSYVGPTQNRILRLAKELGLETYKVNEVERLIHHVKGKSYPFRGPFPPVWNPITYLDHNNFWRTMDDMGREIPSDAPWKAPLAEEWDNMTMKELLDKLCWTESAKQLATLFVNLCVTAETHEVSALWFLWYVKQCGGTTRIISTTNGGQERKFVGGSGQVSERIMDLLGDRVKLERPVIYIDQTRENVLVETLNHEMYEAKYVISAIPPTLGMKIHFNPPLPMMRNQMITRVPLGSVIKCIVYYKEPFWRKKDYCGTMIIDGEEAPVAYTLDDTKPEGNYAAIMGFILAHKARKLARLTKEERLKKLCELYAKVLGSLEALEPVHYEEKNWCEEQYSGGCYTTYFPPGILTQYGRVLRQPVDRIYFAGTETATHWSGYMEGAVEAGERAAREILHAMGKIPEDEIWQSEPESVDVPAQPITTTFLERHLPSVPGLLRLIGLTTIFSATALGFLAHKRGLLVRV

P-gp (MDR1) = assay: Efflux ratio of apparent permeability in MDCK2-MDR1 cells at 10 uM after 1 hr in absence of P-gp inhibitor verapamil by UPLC-MS/MS analysis; assay type: ADME, cell-based, Canis lupus familiaris; conditions: dog, MDCK-MDR1
Procedure, shortened: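 MDCK-WT (MEM-α/10% FBS) or MDCK-MDR1 II (DMEM/10% FBS) cells were grown 3 days on 12-well transwells. Integrity was checked by TEER and 100 μM Lucifer yellow. Cells were washed in HBSS/10 mM HEPES. Compound at 10 μM was added apically or basally, in triplicate, ±100 μM verapamil. Receiver sampled at 1 h by UPLC-MS/MS. Efflux ratio = Papp B→A / Papp A→B.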

[22] = Metabolic stability in mouse liver microsomes assessed as parent compound remaining at 1 uM after 60 mins in presence of NADPH by UPLC-MS/MS analysis; assay type: ADME, microsome; conditions: read-out: Stability; procedure, shortened: as §2
[23] = Metabolic stability in cryopreserved mouse hepatocytes assessed as parent compound remaining at 1 uM after 60 mins by UPLC-MS/MS analysis; assay type: ADME, cell-based, Hepatocyte; conditions: read-out: Stability
Mus musculus [24] = assay: Acute toxicity in C57BL/6 mouse assessed as abnormal clinical signs at […], sc administered as single dose measured after 24 hrs post-injection; assay type: organism-based; conditions: in vivo
[25] = Tmax in C57BL/6 mouse plasma at 20 mg/kg, iv administered as single dose measured 24 hrs by UPLC-MS/MS analysis; assay type: ADME, organism-based
Procedure, shortened: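 Plasma cleaned by protein precipitation with phospholipid removal, then UPLC-MS/MS in MRM mode. Tmax obtained by noncompartmental analysis.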

[26] = Cmax in C57BL/6 mouse plasma at 20 mg/kg, iv administered as single dose measured 24 hrs by UPLC-MS/MS analysis; assay type: ADME, organism-based; design: dose 20 mg/kg, route intravenous; procedure, shortened: as §4
[27] = AUClast in C57BL/6 mouse plasma at 20 mg/kg, iv administered as single dose measured 24 hrs by UPLC-MS/MS analysis; assay type: ADME, organism-based; design: dose 20 mg/kg, route intravenous, time 0 - last; procedure, shortened: as §4
[28] = Apparent half-life of the terminal disposition phase in C57BL/6 mouse plasma at 20 mg/kg, iv administered as single dose measured 24 hrs by UPLC-MS/MS analysis; assay type: ADME, organism-based; conditions: read-out: t1/2 lambda z (converted); procedure, shortened: as §4
[29] = Tmax in C57BL/6 mouse brain at 20 mg/kg, iv administered as single dose measured 24 hrs by UPLC-MS/MS analysis; assay type: ADME, organism-based; procedure, shortened: as §4
[30] = Cmax in C57BL/6 mouse brain at 20 mg/kg, iv administered as single dose measured 24 hrs by UPLC-MS/MS analysis; assay type: ADME, organism-based; design: dose 20 mg/kg, route intravenous; procedure, shortened: as §4
[31] = AUClast in C57BL/6 mouse brain at 20 mg/kg, iv administered as single dose measured 24 hrs by UPLC-MS/MS analysis; assay type: ADME, organism-based; design: dose 20 mg/kg, time 0 - last, route intravenous; procedure, shortened: as §4
[32] = Ratio of AUClast in brain to plasma in C57BL/6 mouse at 20 mg/kg, iv administered as single dose measured 24 hrs by UPLC-MS/MS analysis; assay type: ADME, organism-based; procedure, shortened: as §4
Mus musculus [33] = assay: Acute toxicity in C57BL/6 mouse assessed as abnormal clinical signs at […], iv administered as single dose measured after 24 hrs post-injection; assay type: organism-based; conditions: in vivo
Mus musculus [34] = assay: Acute toxicity in C57BL/6 mouse assessed as abnormal clinical signs at […], po administered as single dose measured after 24 hrs post-injection; assay type: organism-based; conditions: in vivo
[35] = Efflux ratio of apparent permeability in MDCK-WT cells at 10 uM after 1 hr in absence of P-gp inhibitor verapamil by UPLC-MS/MS analysis; conditions: dog

SMILES: C#CCN(C)[C@H](C)Cc1ccccc1 [SELEGILINE]
- remaining at 4 h, 5 µM [1]: 55%
- remaining at 4 h, 5 µM [2]: 61%
- Stability [3]: Unstable
- Stability ([4]; microsomes, 1 h, 1 µM): Unstable
- Activity (Mus musculus [5]): Toxic
- Activity (Mus musculus [6]): Toxic
- Cmax [7]: 569 ng/mL
- Tmax [8]: 5 min
- AUC(0-t) at 24 h [9]: 242 ng·h/mL
- half-life [10]: 33.6 min
- half-life [11]: 17.4 min
- Tmax [12]: 5 min
- Cmax [13]: 4220 ng/mL
- AUC(0-t) at 24 h [14]: 1390 ng·h/mL
- Kp at 24 h [15]: 5.73
- Activity (Mus musculus [16]): Toxic
- Activity (Mus musculus [17]): Toxic
- Activity (Mus musculus [18]): Toxic
- Activity (Mus musculus [19]): Toxic

SMILES: C[C@H](Cc1ccc(OCc2cccc(Cl)c2)cc1)N(C)CC(=O)O
- IC50 [20]: > 50000 nM
- IC50 [21]: 264 nM
- efflux ratio at 1 h, 10 µM (P-gp (MDR1)): 1.75
- remaining at 4 h, 5 µM [1]: ≥ 75%
- remaining at 4 h, 5 µM [2]: ≥ 75%
- remaining at 1 h, 1 µM [22]: 87.3%
- remaining at 1 h, 1 µM ([4]; liver microsomes, read-out: Stability): ≥ 90%
- remaining at 1 h, 1 µM [23]: ≥ 90%
- Activity (Mus musculus [24]): Non-Toxic
- Tmax [25]: 5 min
- Cmax [26]: 16600 ng/mL
- AUC(0-t) at 24 h [27]: 112000 ng·h/mL
- half-life [28]: 271 min
- Tmax [29]: 60 min
- Cmax [30]: 648 ng/mL
- AUC(0-t) at 24 h [31]: 2280 ng·h/mL
- Kp at 24 h [32]: 0.02
- Activity (Mus musculus [33]): Non-Toxic
- Activity (Mus musculus [34]): Non-Toxic
- efflux ratio at 1 h, 10 µM [35]: 1.23
